Screens from PubChem BioAssay.
ABCB6 inh 2 – ABCB6 transporter inhibitors, primary screen, K562-ABCB6 cells, flow cytometry, MLPCN library; ATP-binding cassette sub-family B member 6 (Homo sapiens), Q9NP58; K562-ABCB6 porphyrin accumulation, 1 h; active compounds read low; fluorescence ratio to DMSO, % at 10 µM; actives 0.19% (n = 360,000); AID 602162, 2011;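 active = fluorescence ratio to DMSO below 75%, the collection mean minus 3 SD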;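 also: signal is porphyrin accumulated inside mitochondria; 100% equals median channel fluorescence of DMSO control wells; lower ratio means ABCB6 inhibition with less porphyrin fluorescence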
Target sequence (Q9NP58 whole entry, looked up): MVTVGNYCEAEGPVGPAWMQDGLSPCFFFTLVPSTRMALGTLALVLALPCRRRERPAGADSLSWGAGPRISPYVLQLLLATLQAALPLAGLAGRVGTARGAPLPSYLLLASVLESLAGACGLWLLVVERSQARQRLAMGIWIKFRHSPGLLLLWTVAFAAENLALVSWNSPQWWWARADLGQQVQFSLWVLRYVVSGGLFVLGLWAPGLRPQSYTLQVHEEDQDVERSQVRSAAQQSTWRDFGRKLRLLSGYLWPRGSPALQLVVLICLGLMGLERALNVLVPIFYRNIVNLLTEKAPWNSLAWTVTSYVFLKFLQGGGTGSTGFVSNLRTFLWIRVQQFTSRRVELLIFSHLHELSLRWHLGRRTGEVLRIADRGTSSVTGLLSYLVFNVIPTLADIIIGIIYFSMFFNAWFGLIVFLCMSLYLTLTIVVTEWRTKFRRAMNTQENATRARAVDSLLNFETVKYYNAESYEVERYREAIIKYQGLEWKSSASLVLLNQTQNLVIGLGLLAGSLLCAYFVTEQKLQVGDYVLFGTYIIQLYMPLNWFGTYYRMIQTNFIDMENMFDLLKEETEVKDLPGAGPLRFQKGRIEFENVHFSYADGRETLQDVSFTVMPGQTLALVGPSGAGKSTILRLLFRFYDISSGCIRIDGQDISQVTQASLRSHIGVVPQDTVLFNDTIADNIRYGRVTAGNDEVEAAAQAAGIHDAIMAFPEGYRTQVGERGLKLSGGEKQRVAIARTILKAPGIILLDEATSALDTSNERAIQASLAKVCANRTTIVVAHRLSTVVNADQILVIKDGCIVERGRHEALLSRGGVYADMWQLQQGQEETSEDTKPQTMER
HIF activator – HIF pathway transcriptional activators, primary screen, cell-based, U2OS HRE-luciferase, luminescence; U2OS HRE-luciferase reporter; normalized: DMSO 0%, desferrioxamine 100%; activation, % at 7.5 µM (by protocol); actives 0.32% (n = 300,000); AID 1910, 2009;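 active = mean activation of at least 10% of the iron chelator positive control signal, with at least half of replicates also reaching 10%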
SR-BI DiI inh – inhibitors of SR-BI mediated HDL lipid uptake, primary screen, ldlA[mSR-BI] cells, fluorescence, single point | ldlA[mSR-BI] CHO cells, DiI-HDL uptake fluorescence, 3 h | actives 0.96% (n = 320,000) | inhibition, % at 12.5 µM;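 active = mean replicate inhibition of at least 70% and a set share of replicates each scoring 70 or more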;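 also: 0% = median of neutral control wells and 100% = median of positive control wells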
SR-BI uptake up – activators of SR-BI mediated DiI-HDL uptake, primary screen, ldlA[mSR-BI] CHO cells, DiI fluorescence. actives 0.096% (n = 320,000). activation, % at 12.5 µM. 3 h; 100 = double the neutral-control signal. AID 504775, 2011;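 active = mean replicate activation of at least 60% and every replicate at or above 60%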;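 also: 0% = median plate neutral-control signal and 100% = twice that signal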
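Material: SR-BI-overexpressing, LDLR-lacking CHO cells; schedule: compound exposure 3 h, 37 °C; reagent: DiI-labelled HDL at 10 µg/mL final; technique: bottom-read fluorescence, 550/595 nm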
FXN GAA850 act – FXN promoter activators, primary screen, cell-based, luciferase luminescence, HEK293 lucGAA850 | HEK293 lucGAA850 FXN promoter luciferase reporter, 24 h; percent of 10 µM SAHA response | activation, % at 6 µM | actives 0.56% (n = 360,000) | AID 540364, 2011;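 active = activation above the average of all compounds screened plus 3 SD, cutoff fixed separately per campaign, cut at about 7.5% in these data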;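 also: 0% = DMSO wells and 100% = 10 µM SAHA wells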
AHR activator – AHR activators, primary screen, cell-based, luminescence, luciferase reporter, human; Aryl hydrocarbon receptor (Homo sapiens), P35869; AHR-responsive luciferase reporter cells; activation, % at 5 µM; actives 2.5% (n = 320,000); in the data active = activation above about 47%;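 also: 0% = vehicle wells and 100% = reference agonist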
Starred values were filed as active, the others as inactive. An excerpt weighted towards active compounds, which were near 3.9% of everything screened.

CCCC(=O)Nc1nc2c(OC)ccc(OC)c2s1 was read as ABCB6 inh 2 102.0, HIF activator -0.3, SR-BI DiI inh 30.4, SR-BI uptake up -30.4, FXN GAA850 act 0.2 and AHR activator 67.9*.
Screening O=C(O)CCSc1nnc(CNc2ccc(Cl)cc2)n1Cc1ccccc1 returned ABCB6 inh 2 101.0, HIF activator 1.2, SR-BI DiI inh -13.5, SR-BI uptake up 13.5, FXN GAA850 act 1.7 and AHR activator 0.0.
`COc1ccc(NC(=S)/N=C(\N)Nc2nc(C)c3ccccc3n2)cc1` gave ABCB6 inh 2 98.0, HIF activator 0.0, SR-BI DiI inh 44.1, SR-BI uptake up -44.1, FXN GAA850 act 1.3 and AHR activator 65.5*.
For CN(CC(=O)NCc1ccccn1)S(=O)(=O)c1ccc(Br)cc1 the results were ABCB6 inh 2 100.0, HIF activator -0.7, SR-BI DiI inh -3.0, SR-BI uptake up 3.0, FXN GAA850 act 3.1 and AHR activator -2.2.
Cc1c(C(=O)O)oc2c(F)cccc12 was read as ABCB6 inh 2 95.0, HIF activator 0.6, SR-BI DiI inh -6.3, SR-BI uptake up 6.3, FXN GAA850 act 2.8 and AHR activator 0.0.
Screening CCc1ccc(NC(=O)Cn2c(SC)nc3ccccc32)cc1 returned ABCB6 inh 2 87.0, HIF activator 0.1, SR-BI DiI inh 13.4, SR-BI uptake up -13.4, FXN GAA850 act -1.1 and AHR activator 77.6*.
Screening O=C(NCCCN1CCCC1=O)C1CCN(S(=O)(=O)N2CCOCC2)CC1 returned ABCB6 inh 2 121.0, HIF activator -0.4, SR-BI DiI inh -21.4, SR-BI uptake up 21.4 and FXN GAA850 act 0.3.
`O=C1/C(=C/c2ccc(N3CCOCC3)o2)SC(=Nc2ccccc2)N1CCc1c[nH]c2ccccc12` gave ABCB6 inh 2 inactive, HIF activator -3.8, SR-BI DiI inh 87.3*, SR-BI uptake up -87.3, FXN GAA850 act -13.8 and AHR activator 24.3.
Screening COc1ccc(S(=O)(=O)N2CCC(C)CC2)cc1OC returned ABCB6 inh 2 99.0, HIF activator -0.5, SR-BI DiI inh 76.3*, SR-BI uptake up -76.3, FXN GAA850 act -0.2 and AHR activator 0.6.
CC(=O)Nc1cc(-c2ccc(F)cc2)cn2c(-c3ccc(F)cc3)cnc12 was read as ABCB6 inh 2 98.0 and FXN GAA850 act 1.0.
For COc1ccc(/C=N/NC(=O)c2sc(C)nc2C)cc1 the results were ABCB6 inh 2 99.0, HIF activator 0.1, SR-BI DiI inh 14.2, SR-BI uptake up -14.2, FXN GAA850 act 3.2 and AHR activator 55.9*.
CCCSc1ccc([C@H]2N[C@@](CC(C)C)(C(=O)OC)[C@H]3C(=O)N(C)C(=O)[C@@H]23)cc1 was read as ABCB6 inh 2 100.0, HIF activator 0.4, SR-BI DiI inh 74.1*, SR-BI uptake up -74.1, FXN GAA850 act -1.1 and AHR activator -0.1.
For COc1cccc2sc(Nc3nc(-c4ccncc4)cs3)nc12 the results were ABCB6 inh 2 100.0, HIF activator 0.1, SR-BI DiI inh 79.9*, SR-BI uptake up -79.9, FXN GAA850 act -8.0 and AHR activator 63.7*.
For O=C(N/N=C\c1cccs1)c1ccccc1-n1cccc1 the results were ABCB6 inh 2 89.0, HIF activator 0.4, SR-BI DiI inh 1.6, SR-BI uptake up -1.6, FXN GAA850 act 0.2 and AHR activator 43.8.
`O=C1C=CC(=O)N1c1ccc2c(c1)Cc1cc(F)ccc1-2` gave ABCB6 inh 2 95.0, SR-BI DiI inh 0.9, SR-BI uptake up -0.9 and FXN GAA850 act -0.6.
For COc1cc(NC(=O)c2cc(OC)c(OC)c(OC)c2)c2ncccc2c1 the results were ABCB6 inh 2 101.0, SR-BI DiI inh 55.6, SR-BI uptake up -55.6 and FXN GAA850 act 1.3.
`COc1ccc(C2Nc3ccccc3C(=O)N2NS(C)(=O)=O)cc1OC` (centres undefined) gave ABCB6 inh 2 98.0, HIF activator 0.1, SR-BI DiI inh 5.1, SR-BI uptake up -5.1, FXN GAA850 act 1.9 and AHR activator 8.1.
For CC(C)OC(=O)c1cccc(NC(=O)CSc2nnc(N)s2)c1 the results were ABCB6 inh 2 93.0, HIF activator -0.7, SR-BI DiI inh 2.2, SR-BI uptake up -2.2, FXN GAA850 act -3.0 and AHR activator 2.4.
Screening CCOc1ccc(C2C(C(=O)c3ccco3)=C(O)C(=O)N2CCCn2ccnc2)cc1 (centres undefined) returned ABCB6 inh 2 99.0, HIF activator 0.5, SR-BI DiI inh -3.9, SR-BI uptake up 3.9 and FXN GAA850 act 1.4.
Nc1ccc(C(=O)Nc2ccccc2C(=O)O)cc1 was read as ABCB6 inh 2 98.0, HIF activator 0.8, SR-BI DiI inh -84.8, SR-BI uptake up 84.8*, FXN GAA850 act -0.8 and AHR activator 12.2.
COc1ccc(C2c3cc(OC)c(OC)cc3CCN2C2CC(=O)N(c3ccccc3)C2=O)cc1OC (centres undefined) was read as ABCB6 inh 2 97.0, HIF activator -0.2, SR-BI DiI inh -12.0, SR-BI uptake up 12.0, FXN GAA850 act -2.4 and AHR activator -0.2.
Screening CCOC(=O)N1CCN(C(=S)Nc2ccc(C)c(C)c2)CC1 returned ABCB6 inh 2 84.0, HIF activator 0.0, SR-BI DiI inh -29.2, SR-BI uptake up 29.2, FXN GAA850 act -1.6 and AHR activator -0.1.
For CCOc1cccc(C(=O)Nc2nc(-c3ccc(S(=O)(=O)N4CCOCC4)cc3)cs2)c1 the results were ABCB6 inh 2 90.0, HIF activator -0.7, SR-BI DiI inh 78.6*, SR-BI uptake up -78.6, FXN GAA850 act -6.0 and AHR activator -3.4.
COc1ccc(/C=N/OCC(=O)N=Nc2c(O)[nH]c3ccc(Br)cc23)cc1OC was read as ABCB6 inh 2 98.0, HIF activator -0.7, SR-BI DiI inh 0.7, SR-BI uptake up -0.7, FXN GAA850 act 1.8 and AHR activator 78.1*.
For COc1ccc(OCC(O)CN2CCN(Cc3ccc4c(c3)OCO4)CC2)cc1 (centres undefined) the results were ABCB6 inh 2 98.0, HIF activator 0.7, SR-BI DiI inh -16.3, SR-BI uptake up 16.3, FXN GAA850 act 2.0 and AHR activator 25.5.
Screening O=C(/C=C/c1ccco1)Nc1cccnc1 returned ABCB6 inh 2 99.0, HIF activator 0.6, SR-BI DiI inh -5.7, SR-BI uptake up 5.7, FXN GAA850 act 2.7 and AHR activator 71.0*.
Cc1cccc(Nc2nnc(-c3ccc(N4CCOCC4)c([N+](=O)[O-])c3)c3ccccc23)c1 was read as ABCB6 inh 2 100.0, HIF activator -0.7, SR-BI DiI inh 72.5*, SR-BI uptake up -72.5, FXN GAA850 act -0.8 and AHR activator -0.1.
